DENV2 CPE: DENV2-induced cell death inhibition; AID 651640; 350,000 compounds, 1.7% hits; DENV2-infected cells, cytopathic effect rescue, plate reader; CPE inhibition, % at 9.99 µM; in the data active means CPE inhibition above about 20%, passing the limit was not always enough; inconclusive means no clear call, values can overlap the other calls; tested in BHK-21 cells;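 further: 0% = median of neutral control wells and 100% = median of positive control wells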
C2C12 statin: protects C2C12 myotubes from simvastatin toxicity | ATP luminescence, 48 h; scaled: DMSO 0, geranylgeraniol control 100 | rescue of ATP level, % at 7.49 µM | 330,000 compounds, 0.78% hits | AID 602340;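 active means mean ATP rescue above about 67%, or every replicate alone reaching that limit, limit read from the data, passing the limit was not always enough; inconclusive means no clear call, values can overlap the other calls; inactive means mean under the limit and some replicate under it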;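 further: myotubes were challenged with 10 µM simvastatin during compound exposure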
E-sel inducer: E-selectin induction on HUVECs; P16581; AID 686992; activation, % at 7.58 µM; 260,000 compounds, 0.37% hits; HUVEC E-selectin immunofluorescence imaging; normalized: neutral wells 0, TNF-alpha wells 100;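 active means mean E-selectin-positive cell signal at least 10% of the positive control, reached in at least 60% of replicates, without over 20% cell loss; inconclusive means no rule given, readout overlaps actives, possibly toxicity-flagged; inactive means the rest, including those meeting only one limit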
Target sequence (P16581 whole entry, looked up): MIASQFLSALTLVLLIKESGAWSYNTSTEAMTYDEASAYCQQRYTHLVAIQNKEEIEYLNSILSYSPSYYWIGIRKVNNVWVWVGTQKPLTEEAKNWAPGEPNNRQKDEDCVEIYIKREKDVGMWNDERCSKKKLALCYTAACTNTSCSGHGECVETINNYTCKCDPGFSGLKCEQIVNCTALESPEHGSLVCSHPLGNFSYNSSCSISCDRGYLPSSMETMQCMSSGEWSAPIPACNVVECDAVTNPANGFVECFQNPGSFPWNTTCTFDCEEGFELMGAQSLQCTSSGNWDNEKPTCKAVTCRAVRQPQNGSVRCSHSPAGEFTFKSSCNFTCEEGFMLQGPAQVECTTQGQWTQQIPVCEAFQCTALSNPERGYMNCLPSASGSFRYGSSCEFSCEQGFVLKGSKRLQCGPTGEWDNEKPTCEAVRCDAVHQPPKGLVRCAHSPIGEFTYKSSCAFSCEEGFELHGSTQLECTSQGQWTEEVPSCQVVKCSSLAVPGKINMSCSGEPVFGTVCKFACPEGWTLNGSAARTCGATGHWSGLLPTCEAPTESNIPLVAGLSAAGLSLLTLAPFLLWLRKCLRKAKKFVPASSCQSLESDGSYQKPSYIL
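Material: HUVEC primary endothelial cells; Amount: 3,000 cells per well; Dosing: single concentration; Medium: EGM-2 growth medium on 0.1% gelatin-coated wells; Read-out basis: percent E-selectin-positive cells; Signal: immunofluorescence imaging; Control set: TNF-alpha, DMSO.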
* = called active by the depositor; ? = inconclusive; . = no result given. Shown are actives, neighbours in structure and some others; about 2.2% of the full set was active somewhere.

SMILES | DENV2 CPE | C2C12 statin | E-sel inducer
CC1C(=O)N(Cc2cn(Cc3ccco3)nn2)CCS(=O)(=O)N1Cc1ccc(-c2ccccc2C(F)(F)F)cc1 (configuration not stated) | 65* | -5 | .
C[C@@H]1CN([C@H](C)CO)C(=O)Cc2cc(NC(=O)CCCCCC(=O)Nc3ccccc3N)ccc2O[C@H]1CN(C)Cc1ccc(Cl)c(Cl)c1 | 0 | . | 0
CCC(=O)N1[C@H](C(=O)Nc2nccs2)[C@@H](CO)[C@@H]2Cn3c(ccc(/C=C/c4ccccc4)c3=O)[C@@H]21 | 0 | 38 | 0
OC[C@H]1[C@H]2c3ccccc3NC[C@H]2N1Cc1ccccc1Cl | 16 | 39 | 0
O=C(Nc1ccc2c(c1)OCO2)N[C@H]1CC[C@@H](CCNC(=O)C2CC2)O[C@H]1CO | -2 | 11 | 0
C=CC[C@@H](CC(=O)N[C@@H](CO)Cc1ccccc1)C(=O)N[C@@H](COC(=O)[C@@H](CC=C)Cc1ccc(F)cc1)Cc1c[nH]c2ccccc12 | 73* | 3 | 0
COCC(=O)Nc1ccc2c(c1)C(=O)N(C)C[C@H](OC)[C@H](C)CN(Cc1ccccn1)[C@H](C)CO2 | -1 | 3 | 0
C[C@@H]1CCCCO[C@H](CN(C)C(=O)C2CCCCC2)[C@H](C)CN([C@H](C)CO)C(=O)c2cc(NC(=O)Nc3ccccc3)ccc2O1 | 12 | . | .
O=C(c1ccco1)N1CCN(C(=O)C2Cc3ccccc3CN2S(=O)(=O)c2ccc(F)cc2)CC1 (configuration not stated) | . | -3 | .
O=C(C[C@H]1C=C[C@@H](NC(=O)Nc2ccc(C(F)(F)F)cc2)[C@@H](CO)O1)NCc1cc(F)cc(F)c1 | -4 | -2 | 1
Cc1ccccc1S(=O)(=O)N1CC[C@@H]2[C@H]1c1cc(-c3cccc(F)c3)ccc1N[C@@H]2CO | -13 | 7 | -1
C[C@@H]1CCCCO[C@H](CN(C)C(=O)Nc2ccccc2)[C@@H](C)CN([C@@H](C)CO)C(=O)c2cc(NS(=O)(=O)c3cn(C)cn3)ccc2O1 | -9 | . | 0
Cc1cccc(-c2ccc([C@@H]3[C@@H](CO)N4CCCCN(C(=O)c5ccc6c(c5)OCO6)C[C@H]34)cc2)c1 | -31 | 3 | 0
CCC(=O)Nc1ccc2c(c1)OC[C@H](C)NC[C@H](C)[C@H](OC)CN(C)C2=O | 21* | 8 | 0
COc1ccc2cc3cc(C(=O)NCCC(C)C)oc3nc2c1 | 3 | -22 | 0
O=C(Cn1ccc(NC(=O)OCc2ccccc2)nc1=O)NCCCN1CCCC1=O | 114* | 3 | 0
CC(Sc1nncn1C)C(=O)Nc1ccc(Cl)cn1 (configuration not stated) | -1 | . | .
C/C=C/c1ccc([C@@H]2[C@@H](CO)N(C(C)=O)C23CN(C(=O)c2ccccc2)C3)cc1 | 0 | . | 0
CNC[C@@H]1Oc2c(N)cccc2C(=O)N([C@H](C)CO)C[C@@H]1C | -5 | -5 | 0
COCCn1c(-c2ccccc2F)n[nH]c1=S | . | 137* | .
COc1ccc(-c2nc3ccc(C)cn3c2Cc2cccc(F)c2)cc1OC | 33* | 9 | 0
CN(CC(=O)Nc1ccc(F)cc1)C(=O)COC(=O)c1nc(Cl)ccc1Cl | 73* | 3 | 0
CN(C)c1ccc(/C=N/NC(=O)c2ccc3nc[nH]c3c2)cc1 | -1 | -8 | 1
CCNC(=O)C[C@@H]1CC[C@H]2[C@@H](COc3ccc(NC(=O)c4cccc(OC)c4)cc3C(=O)N2C)O1 | 2 | 5 | 0
COc1ccc2c3c([nH]c2c1)[C@H](CO)N(C(=O)C1CC1)CC31CN(C(=O)NC(C)C)C1 | 30* | . | 0
CC(C)C[C@H]1CNC(=O)C(=O)N1C[C@H](Cc1ccc(O)cc1)NC(=O)CC12CC3CC(CC(C3)C1)C2 | 10 | . | 0
C[C@H]1CN([C@@H](C)CO)C(=O)c2cc(NS(=O)(=O)c3cccs3)ccc2O[C@@H]1CN(C)Cc1ccc(C(=O)Nc2ccccc2N)cc1 | -2 | -29 | 0

Source: PubChem BioAssay
